Experimental data from different studies.
Protocols differ between the studies behind these lines.
PTGS2: Prostaglandin G/H synthase 2 (PTGS2, Homo sapiens, UniProt P35354)
DYRK1B: Dual specificity tyrosine-phosphorylation-regulated kinase 1B (DYRK1B, Homo sapiens, UniProt Q9Y463)

The remaining binding of NS(=O)(=O)c1ccc(Nc2nc(-c3ccc(F)cc3)c3ccccc3n2)cc1 is reported as 54% (CREB-binding protein (CREBBP, Homo sapiens, UniProt Q92793); binding; competition with immobilised ligand; 1 µM).
For C[S+]([O-])c1ccc(-c2nc(-c3ccncc3)c(-c3ccc(F)cc3)[nH]2)cc1 (centres unmarked), the ΔTm was 0.59 °C (Bromodomain testis-specific protein, BD2 (BRDT, Homo sapiens, UniProt Q58F21); thermal stability; DSF; 10 µM).
O=c1cc(-c2ccc(O)cc2)oc2cc(O)cc(O)c12 gave an inhibition of 16.4% (PTGS2; enzyme activity; inhibitor; 0.49 µg/mL).
O=C(O)c1ccc2c(c1)nc(Nc1ccc(F)c(Cl)c1)c1ncncc12 gave a remaining activity of 60% (DYRK1B; enzyme activity; inhibitor; radiometric; 1 µM).
Cc1cnc(Nc2ccc(OCCN3CCCC3)cc2)nc1Nc1cccc(S(=O)(=O)NC(C)(C)C)c1 has a ΔTm of 3.38 °C (Bromodomain testis-specific protein, BD1 (BRDT, Homo sapiens, UniProt Q58F21); thermal stability; DSF; 10 µM).
Cc1cc2c(cc1N1C(=O)c3cccc4c(Cl)ccc(c34)C1=O)n(C)c(=O)n2C has a ΔTm of 0.3 °C (Transcription intermediary factor 1-beta (TRIM28, Homo sapiens, UniProt Q13263); thermal stability; DSF; 10 µM).
With O=C(O)c1ccc2c(c1)nc(Nc1cccc(F)c1)c1ccncc12 the remaining activity was 13% (DYRK1B; enzyme activity; inhibitor; radiometric; 1 µM).
O=C(O)c1ccc(O)cc1 gave an inhibition of 19.4% (PTGS2; enzyme activity; inhibitor; 0.49 µg/mL).
